The target in data set [1] is T1, Retinoic acid receptor RXR-alpha (Homo sapiens) (UniProt P19793).
T1 sequence (whole entry): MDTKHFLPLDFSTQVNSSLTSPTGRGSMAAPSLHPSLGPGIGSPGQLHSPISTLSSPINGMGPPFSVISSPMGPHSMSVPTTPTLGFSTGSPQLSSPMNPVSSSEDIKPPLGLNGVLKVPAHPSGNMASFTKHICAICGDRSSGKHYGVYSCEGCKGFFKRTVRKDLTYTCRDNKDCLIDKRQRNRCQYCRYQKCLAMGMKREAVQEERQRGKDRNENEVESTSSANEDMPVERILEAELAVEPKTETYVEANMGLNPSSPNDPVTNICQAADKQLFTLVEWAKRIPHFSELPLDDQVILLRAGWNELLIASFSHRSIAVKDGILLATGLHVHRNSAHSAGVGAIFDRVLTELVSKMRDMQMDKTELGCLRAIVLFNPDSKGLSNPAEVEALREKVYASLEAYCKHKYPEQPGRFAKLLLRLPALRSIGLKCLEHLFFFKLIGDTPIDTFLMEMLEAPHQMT
Nature of the data set: Partial agonist activity at human RXRalpha by luciferase reporter gene assay. The method, boiled down: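 COS-1 cells transfected with RXRα, luciferase reporter under RXR response element, and SEAP control; cells seeded ~2.0 × 10⁴/well with compound (DMSO below 1%), 18 h at 37 °C, 5% CO₂. Luciferase normalized to SEAP, expressed relative to 1 μM LGD1069 as 100%; EC₅₀ from full dose-response curves; triplicate, three experiments.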
A general note: In a reporter assay the amount or activity of a reporter protein is the signal.

Data set [2] deals with Mus musculus. Nature of the data set: Antidiabetic activity in KKAy mouse assessed as reduction in water intake on day 3 to 12 at 10 mg/kg/day, po for 14 days relative to control. Type of data set: functional, organism-based. The method, boiled down:
(§1)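 Male KK-A^y mice, housed singly after 6 weeks' acclimation and grouped by blood glucose. Oral 10 mg/kg/day or vehicle (1% ethanol/0.5% CMC in water, 10 mL/kg) for 14 days. Body weight, food and water intake were followed. Fed blood glucose was taken from the tail vein by the glucose oxidase method. n = 4−5, ANOVA.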

The subject of data set [3] is Mus musculus. Nature of the data set: Toxicity against KKAy mouse assessed as plasma ALT level at 10 mg/kg/day, po for 14 days (reference value: 17.6 +/- 0.9 IU). Type of data set: organism-based. The note with it: in vivo, 336 h. Details: route oral.
Data set [4] relates to Mus musculus. Nature of the data set: Toxicity against KKAy mouse assessed as creatinine level at 10 mg/kg/day, po for 14 days (reference value: 0.2 mg/dl). It is filed as organism-based. Also on record: route oral. Particulars: in vivo, 336 h.
For data set [5], the target named is T1, Retinoic acid receptor RXR-alpha (Homo sapiens). Nature of the data set: Partial agonist activity at RXRalpha (unknown origin) expressed in COS1 cells after 18 hrs by luciferase reporter gene assay relative to bexarotene. It is filed as cell-based. Particulars: COS-1. The method, boiled down:
(§2)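 COS-1 cells in DMEM with 10% FBS at 37 °C, 5% CO2, transfected with RXRα, an RXR-response-element luciferase reporter and a SEAP background vector. Cells were seeded at about 2.0 × 10⁴ per well with compound (DMSO below 1%) for 18 h. Luciferase was normalized to SEAP and expressed relative to 1 μM reference RXR full agonist as 100%. EC50 came from full dose-response curves. Triplicates, at least three experiments.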

The subject of data set [6] is Mus musculus. Nature of the data set: Toxicity against KKAy mouse assessed as plasma triglyceride level at 10 mg/kg/day, po for 14 days (reference value: 122.4 +/- 11.0 mg/dL). It is filed as organism-based. Also on record: route oral. The note with it: in vivo, 336 h.
Data set [7] deals with Rattus norvegicus. Nature of the data set: Toxicity in Sprague-Dawley rat assessed as change in weight of organs at 30 mg/kg, po for 28 days. It is filed as organism-based. Particulars: in vivo, 672 h. Also on record: dose 30 mg/kg, route oral. The method, boiled down: (§3)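 Male and female SD rats, four weeks old on arrival, two per cage. Oral 30 mg/kg/day or vehicle (1% ethanol/0.5% CMC in water, 5 mL/kg) for 28 days, body weight recorded daily. After overnight fasting and isoflurane anaesthesia, liver, brain, kidney, spleen and testis were weighed, and serum was collected (2000g, 10 min, 4 °C) for blood chemistry.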

Data set [8] deals with T1, Retinoic acid receptor RXR-alpha (Homo sapiens). Nature of the data set: Transactivation of RXRalpha (unknown origin) expressed in COS1 cells at 10 uM after 18 hrs by luciferase reporter gene assay relative to bexarotene. It is filed as cell-based. Particulars: COS-1. The method, boiled down:
as §2

Data set [9] deals with T2, Retinoic acid receptor gamma (Homo sapiens) (UniProt P13631).
T2 sequence (whole entry): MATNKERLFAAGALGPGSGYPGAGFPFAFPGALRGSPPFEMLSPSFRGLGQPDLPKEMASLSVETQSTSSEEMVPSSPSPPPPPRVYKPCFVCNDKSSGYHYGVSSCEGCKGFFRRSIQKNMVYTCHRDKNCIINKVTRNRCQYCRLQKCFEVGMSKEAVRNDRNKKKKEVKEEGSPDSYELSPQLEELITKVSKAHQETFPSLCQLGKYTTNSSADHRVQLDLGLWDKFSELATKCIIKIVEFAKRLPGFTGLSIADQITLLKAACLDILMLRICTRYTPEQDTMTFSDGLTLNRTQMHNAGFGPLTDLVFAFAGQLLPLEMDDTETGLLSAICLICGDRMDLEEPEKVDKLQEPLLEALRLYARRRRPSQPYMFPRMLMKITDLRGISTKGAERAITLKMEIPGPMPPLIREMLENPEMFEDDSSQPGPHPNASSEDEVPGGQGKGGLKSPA
Nature of the data set: Transactivation of RARgamma (unknown origin) by luciferase reporter gene assay relative to All-trans retinoic acid.

The subject of data set [10] is Mus musculus. Nature of the data set: Toxicity against KKAy mouse assessed as plasma AST level at 10 mg/kg/day, po for 14 days (reference value: 49.6 +/- 2.3 IU). It is filed as organism-based. Also on record: route oral. Particulars: in vivo, 336 h.
Data set [11] concerns the target T1, Retinoic acid receptor RXR-alpha (Homo sapiens). Nature of the data set: Transactivation of RXRalpha (unknown origin) expressed in COS1 cells at 1 uM after 18 hrs by luciferase reporter gene assay relative to bexarotene. Type of data set: cell-based. The note with it: COS-1. The method, boiled down:
as §2

Data set [12] concerns Rattus norvegicus. Nature of the data set: Hepatotoxicity in Sprague-Dawley rat at 30 mg/kg/day, po for 28 days. Particulars: in vivo, 672 h. Details: route oral. Type of data set: toxicity, organism-based. The method, boiled down: as §3
Data set [13] deals with Mus musculus. Nature of the data set: Toxicity against KKAy mouse assessed as total cholesterol level at 10 mg/kg/day, po for 14 days (reference value: 153.2 +/- 11.1 mg/dL). It is filed as organism-based. Also on record: route oral. Particulars: in vivo, 336 h.
The subject of data set [14] is Mus musculus. Nature of the data set: Antidiabetic activity in KKAy mouse assessed as reduction in blood glucose level on day 4 to 12 at 10 mg/kg/day, po for 14 days. Type of data set: functional, organism-based. The method, boiled down:
as §1

In data set [15] the target is T3, Retinoic acid receptor RXR-beta (Homo sapiens) (UniProt P28702).
T3 sequence (whole entry): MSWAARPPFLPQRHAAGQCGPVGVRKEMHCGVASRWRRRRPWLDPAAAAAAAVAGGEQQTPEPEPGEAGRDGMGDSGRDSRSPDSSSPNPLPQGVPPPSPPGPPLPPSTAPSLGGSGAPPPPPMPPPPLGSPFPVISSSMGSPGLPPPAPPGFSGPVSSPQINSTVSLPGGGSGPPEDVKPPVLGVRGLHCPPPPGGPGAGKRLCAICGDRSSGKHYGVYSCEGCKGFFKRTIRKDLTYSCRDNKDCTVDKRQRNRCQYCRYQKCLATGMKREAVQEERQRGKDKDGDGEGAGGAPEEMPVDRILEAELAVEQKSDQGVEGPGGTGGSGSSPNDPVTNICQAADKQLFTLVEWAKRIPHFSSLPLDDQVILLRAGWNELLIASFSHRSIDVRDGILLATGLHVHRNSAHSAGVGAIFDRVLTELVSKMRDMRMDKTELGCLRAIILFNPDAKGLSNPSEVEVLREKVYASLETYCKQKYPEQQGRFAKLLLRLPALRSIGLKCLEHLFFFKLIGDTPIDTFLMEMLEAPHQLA
Nature of the data set: Partial agonist activity at RXRbeta (unknown origin) by luciferase reporter gene assay relative to LGD1069.

Activity calls are given as the source filed them. The rule behind the calls is not given here.

Usually Emax stands for the maximal effect, on the per cent scale that the assay sets. As for `Cc1cc2c(cc1-n1c(C(F)(F)F)nc3cc(C(=O)O)ccc31)C(C)(C)CCC2(C)C`, the result in data set [1], in data set [2], in data set [9], in data set [14] and in [15] was Active. The Activity is 17.3 IU in [3]; 0.2 mg/dL in data set [4]; 185 mg/dL in data set [6]; “Non-toxic” in data set [7]; 42.3 IU in data set [10]; “Toxic” in data set [12]. In addition, in data set [13], the Activity amounted to 155.3 mg/dL. The Emax in data set [5] is 67%. The Efficacy in [8] is 71%; in data set [11] it was 65%.
